Series [1] concerns Staphylococcus aureus. In words: Antibacterial activity against methicillin-resistant Staphylococcus aureus N315 assessed as reduction of enrofloxacin MIC at 1 ug/ml by microbroth dilution method. The format is functional. The gist of the method:
(§1)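 Standard microbroth dilution in Mueller-Hinton broth against methicillin-resistant S. aureus N315. The enrofloxacin MIC was determined with the test compound added to the broth.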
(In broth dilution the organism is exposed to a series of concentrations in liquid medium.)

Series [2] concerns Staphylococcus aureus. In words: Inhibition of biofilm formation in Staphylococcus aureus 8325-4 at 8 mM after 24 hrs by microtiter plate assay in presence of glucose. The class given is functional. The conditions noted are these: 8325-4, 24 h. The gist of the method: (§2)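 Same static crystal-violet biofilm protocol as above, with 1% glucose added to the TS medium. S. aureus 8325-4 grew 24 h at 37 °C with the compound. Adherent cells were stained with crystal violet, eluted in ethanol and read at A630. Means come from three independent experiments.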

Series [3] has as its system Staphylococcus aureus. The series is described as follows: Antibacterial activity against Staphylococcus aureus 8325-4 assessed as reduction of enrofloxacin MIC at 1 ug/ml by microbroth dilution method. The class given is functional. The essentials:
(§3)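 Standard broth microdilution in Mueller-Hinton broth gave MICs. For the combination lines, enrofloxacin MIC was measured with the tested compound present at the stated concentration.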

For series [4], the system named is Staphylococcus aureus. In words: Toxicity in Staphylococcus aureus 8325-4 assessed as inhibition of bacterial growth. The class given is organism-based.
In series [5] the test system is Staphylococcus aureus. In words: Inhibition of biofilm formation in Staphylococcus aureus 8325-4 after 24 hrs by microtiter plate assay. The class given is functional, organism-based. The conditions noted are these: for EC50: Staphylococcus aureus, 8325-4, 24 h. The essentials:
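Static 96-well crystal-violet assay with S. aureus 8325-4. Inoculum came from an overnight BHI agar culture, suspended in 0.9% NaCl to McF 0.5, 5 μL per well into TS medium containing compounds as monosodium salts at […]. Plates ran 24 h at 37 °C. Wells were rinsed three times, stained with 1% crystal violet for 15 min and eluted with 96% ethanol. Read at A630, at least triplicate.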

Series [6] concerns Staphylococcus aureus. The series is described as follows: Antibacterial activity against Staphylococcus aureus ATCC 29213 assessed as reduction of enrofloxacin MIC at 32 ug/ml by microbroth dilution method. The format is functional. The gist of the method: as §3
The subject of series [7] is Staphylococcus aureus. The series is described as follows: Antibacterial activity against Staphylococcus aureus ATCC 29213 assessed as reduction of enrofloxacin MIC at 8 ug/ml by microbroth dilution method. The class given is functional. The essentials: as §3
The subject of series [8] is Staphylococcus aureus. The series is described as follows: Antibacterial activity against Staphylococcus aureus 8325-4 assessed as reduction of enrofloxacin MIC at 32 ug/ml by microbroth dilution method. The class given is functional. The essentials:
as §3

The test system of series [9] is Staphylococcus aureus. The series is described as follows: Antibacterial activity against methicillin-resistant Staphylococcus aureus N315 assessed as reduction of enrofloxacin MIC at 8 ug/ml by microbroth dilution method. The format is functional. The essentials:
as §1

The subject of series [10] is Staphylococcus aureus. In words: Antibacterial activity against Staphylococcus aureus ATCC 29213 assessed as reduction of enrofloxacin MIC at 1 ug/ml by microbroth dilution method. The class given is functional. The essentials: as §3
For series [11], the system named is Staphylococcus aureus. In words: Inhibition of biofilm formation in Staphylococcus aureus 8325-4 at […] after 24 hrs by microtiter plate assay in presence of glucose. The class given is functional, organism-based. The gist of the method:
as §2

Series [12] deals with Staphylococcus aureus. The series is described as follows: Disruption of biofilm formation in Staphylococcus aureus 8325-4 after 24 hrs by microtiter plate assay. The format is functional, organism-based.
For series [13], the system named is Staphylococcus aureus. In words: Antibacterial activity against methicillin-resistant Staphylococcus aureus N315 assessed as reduction of enrofloxacin MIC at 32 ug/ml by microbroth dilution method. The format is functional. The essentials: as §1
Series [14] relates to Staphylococcus aureus. In words: Antibacterial activity against Staphylococcus aureus 8325-4 assessed as reduction of enrofloxacin MIC at 8 ug/ml by microbroth dilution method. The format is functional. The essentials:
as §3

For series [15], the system named is Staphylococcus aureus. In words: Antibacterial activity against Staphylococcus aureus ATCC 29213 by microbroth dilution method. The format is functional. The essentials:
as §3

In series [16] the test system is Staphylococcus aureus. The series is described as follows: Antibacterial activity against Staphylococcus aureus 8325-4 by microbroth dilution method. The format is functional. The essentials:
as §3

Series [17] has as its system Staphylococcus aureus. The series is described as follows: Antibacterial activity against methicillin-resistant Staphylococcus aureus N315 by microbroth dilution method. The class given is functional. The gist of the method:
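MIC against methicillin-resistant S. aureus N315, determined by standard microbroth dilution in Mueller-Hinton broth.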

The record followed here is ChEMBL document CHEMBL3600361, “Hydnocarpin-Type Flavonolignans: Semisynthesis and Inhibitory Effects on Staphylococcus aureus Biofilm Formation” (J Nat Prod, 2015).

≈ marks a conversion by molar mass, not a printed value. Calls of active or inactive are those of the source. The calls are words filed in the database; no cut-off is given here.

As a reminder, the MIC is the least concentration at which growth counts as inhibited. One may read the inhibition as the change of the read-out against control, counted positive when it falls. What is called EC50 is the concentration giving half of the maximal effect. With `COc1cc([C@@H]2Oc3cc(-c4cc(=O)c5c(O)cc(O)cc5o4)ccc3O[C@H]2CO)ccc1O`, the MIC in series [1] came out at 1 µg/mL; in series [3], 0.125 µg/mL; in [6], 0.0625 µg/mL; in series [7], 0.0625 µg/mL; in [8], 0.0625 µg/mL; in series [9] it was 0.5 µg/mL. In addition, the MIC in [10] was determined as 0.25 µg/mL; in [13], 0.5 µg/mL; in series [14], 0.0625 µg/mL. In addition, the inhibition at 8000 µM in series [2] is 80%. Besides, the Activity entry in series [4] is “Non-toxic”. Also, the MBIC in series [5] turned out to be 8 µM. This compound had an EC50 in series [5] of 2 µg/mL (≈ 4.31 µM). The inhibition result in [11] is “Active”. Also, in series [12], the result was inactive.
With `COc1cc([C@H]2Oc3ccc(-c4cc(=O)c5c(O)cc(O)cc5o4)cc3O[C@@H]2CO)ccc1O`, in [4], the Activity result is recorded as “Non-toxic”. For the same compound, in [5], the MBIC was 64 µM and the EC50 was 16 µg/mL (≈ 34.5 µM). The result in series [12] was inactive.
Taken in the same sequence, the figures for `COc1cc(C2Oc3c(O)cc(-c4cc(=O)c5c(O)cc(O)cc5o4)cc3C2CO)ccc1O` (stereo unspecified) were “Non-toxic”, over 124 µM, 64 µg/mL (≈ 138 µM) and “inactive”.
The like results for `COc1cc(C2Oc3cc([C@H]4Oc5cc(O)cc(O)c5C(=O)[C@@H]4O)ccc3OC2CO)ccc1O` (stereo partly specified) [SILIBININ] were, in that order, “Non-toxic”, over 124 µM, 64 µg/mL (≈ 133 µM) and “inactive”.
`CCN1CCN(c2cc3c(cc2F)c(=O)c(C(=O)O)cn3C2CC2)CC1` [ENROFLOXACIN]: the MIC in series [15] was determined as 1 µg/mL (≈ 2.78 µM); in series [16] it was 0.5 µg/mL (≈ 1.39 µM); in [17], 2 µg/mL (≈ 5.56 µM).
With `COc1cc([C@H]2Oc3cc(-c4cc(=O)c5c(O)cc(O)cc5o4)ccc3O[C@@H]2CO)ccc1O` [HYDNOCARPIN], the Activity entry in [4] was “Non-toxic”. In series [5], this compound returned an MBIC of 64 µM and an EC50 of 16 µg/mL (≈ 34.5 µM). In [12], the outcome was inactive.
Taken in the same sequence, the figures for `COc1cc([C@H]2Oc3cc(-c4oc5cc(O)cc(O)c5c(=O)c4O)ccc3O[C@@H]2CO)ccc1O` were “Non-toxic”, 64 µM, 16 µg/mL (≈ 33.3 µM) and “inactive”.
In the case of `COc1cc(C2Oc3cc(-c4cc(=O)c5c(O)cc(O)cc5o4)ccc3OC2CO)ccc1O` (racemic), the Activity result in [4] is recorded as “Non-toxic”. In addition, in [5], the MBIC came to 32 µM and the response was half-maximal at 4 µg/mL (≈ 8.61 µM) (EC50). Also, in series [12], the result was inactive.
In the case of `COc1cc([C@H]2Oc3ccc([C@H]4Oc5cc(O)cc(O)c5C(=O)[C@@H]4O)cc3O[C@@H]2CO)ccc1O` [ISOSILYBIN A], in series [4], the Activity entry is “Non-toxic”. Besides, in [5], the MBIC stood at 124 µM and the response was half-maximal at 32 µg/mL (≈ 66.3 µM) (EC50). Further, the result in series [12] was inactive.
